Measured values of several laboratories.
Observed: cell growth or viability

SMILES | cell line | technique | tested at | time | viability [%]
CC(=NNC(=O)c1ccncc1)c1ccc(Nc2nnc(-c3ccc(Cl)cc3)c3ccccc23)cc1 | HepG2 | MTT | 1.25 µM | 24 h | 5.31
CC(=O)c1nn(-c2ccccc2Cl)/c(=N/N=C(\C)c2ccc(NC(=O)c3ccccc3)cc2)s1 | HepG2 | MTT | 0.312 µM | – | 6.13
CC(=NNC(=S)Nc1ccccc1)c1ccc(Nc2nnc(-c3ccc(Cl)cc3)c3ccccc23)cc1 | HepG2 | MTT | 10 µM | 24 h | 4.26
CC(=NNC(=O)COc1ccc2c(C)c(Cc3ccccc3)c(=O)oc2c1C)c1ccc(Br)cc1 | HepG2 | MTT | 0.2 µg/mL | – | 62.9
CCOC(=O)c1nn(-c2cccc(Cl)c2)/c(=N/N=C(\C)c2ccc(NC(=O)c3ccccc3)cc2)s1 | HepG2 | MTT | 2.5 µM | – | 2.82
CC(C)(C)c1cnc(CSc2cnc(NC(=O)C3CCN(C(=O)CCCSc4cccc5c4C(=O)N(C4CCC(=O)NC4=O)C5=O)CC3)s2)o1 (stereo not shown) | HH | CCK-8 | 10 nM | – | 99.7
CCOC(=O)c1nn(-c2cccc(Cl)c2)/c(=N/N=C(\C)c2ccc(NC(=O)c3ccc(Cl)cc3)cc2)s1 | HepG2 | MTT | 2.5 µM | – | 2.86
CC(C)(C)c1cnc(CSc2cnc(NC(=O)C3CCN(CCCCCSc4cccc5c4CN(C4CCC(=O)NC4=O)C5=O)CC3)s2)o1 (stereo not shown) | HH | CCK-8 | 50 nM | – | 97.6
CC(=O)c1nn(-c2ccc(C)cc2)/c(=N/N=C(\C)c2ccc(NC(=O)c3ccccc3)cc2)s1 | HepG2 | MTT | 78 nM | – | 73.6
CC(C)(C)c1cnc(CSc2cnc(NC(=O)C3CCN(C(=O)COCCOCCSc4cccc5c4C(=O)N(C4CCC(=O)NC4=O)C5=O)CC3)s2)o1 (stereo not shown) | HH | CCK-8 | 0.2 µM | – | 94.2
O=C(C=Cc1ccccc1)Nc1ccc(Oc2nnc(-c3ccc(Cl)cc3)c3ccccc23)cc1 | HepG2 | MTT | 0.625 µM | 24 h | 78.5
CC(=O)Nc1ccc(/C(C)=N/N=c2\sc(C(C)=O)nn2-c2ccc(C)cc2)cc1 | HepG2 | MTT | 0.625 µM | – | 99.8
CC(=NNC(=O)c1ccc(N)cc1)c1ccc(Nc2nnc(-c3ccc(Cl)cc3)c3ccccc23)cc1 | HepG2 | MTT | 0.625 µM | 24 h | 91.5
CC(C)(C)c1cnc(CSc2cnc(NC(=O)C3CCN(CCCCCCCCSc4cccc5c4C(=O)N(C4CCC(=O)NC4=O)C5=O)CC3)s2)o1 (stereo not shown) | HH | CCK-8 | 1 nM | – | 99.5
O=C(Nc1ccc(Oc2nnc(-c3ccc(Cl)cc3)c3ccccc23)cc1)c1cccc([N+](=O)[O-])c1 | HepG2 | MTT | 10 µM | 24 h | 6.17
CC(C)(C)c1cnc(CSc2cnc(NC(=O)C3CCN(CCCCSc4cccc5c4C(=O)N(C4CCC(=O)NC4=O)C5=O)CC3)s2)o1 (stereo not shown) | HH | CCK-8 | 0.2 µM | – | 1.85
